From article PMC7127737 (Bioorganic & Medicinal Chemistry Letters, 2008)

How the values were obtained:
human CpA = molecular target: T1, human CpA (Homo sapiens, UniProt P15085); assay: Inhibition of recombinant human CpA, fluorescence assay; assay type: biochemical; conditions: for more potent inhibition of CpA relative to 1a: compared with 1a; for selectivity for ACE2 versus CpA: ratio of Ki Apps CpA/ACE2
T1 sequence (P15085 111-419): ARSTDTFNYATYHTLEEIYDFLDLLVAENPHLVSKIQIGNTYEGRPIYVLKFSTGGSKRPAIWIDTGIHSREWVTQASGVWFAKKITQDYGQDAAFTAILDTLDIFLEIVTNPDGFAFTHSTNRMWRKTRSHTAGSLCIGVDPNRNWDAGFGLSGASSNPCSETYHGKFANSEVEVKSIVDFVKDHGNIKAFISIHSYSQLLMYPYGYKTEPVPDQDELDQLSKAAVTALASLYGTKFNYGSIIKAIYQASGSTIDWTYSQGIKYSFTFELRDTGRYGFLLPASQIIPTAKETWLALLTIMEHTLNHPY
How it was run: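 Recombinant human CpA (37 nM) was run with 30 μM Abz-Gly-Gly-Nph-OH, and recombinant human ACE2 (0.4 nM) with 30 μM MCA-Tyr-Val-Ala-Asp-Ala-Pro-Lys(DNP)-OH. Both used 50 mM Hepes pH 7.5, 1 μM Zn(OAc)2, 100 μM TCEP, 300 μM CHAPS and 300 mM NaCl. Compound was pre-incubated before substrate; read-out was fluorescence. Ki App is the mean of ≥2 assays; selectivity is the CpA/ACE2 Ki App ratio.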

human ACE = human ACE (Homo sapiens, UniProt P12821); assay: Inhibition of recombinant human ACE, fluorescence assay; assay type: biochemical; conditions: ratio of Ki Apps ACE/ACE2
How it was run: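 Buffer: 50 mM Hepes, 300 mM NaCl, 300 μM CHAPS, 1 μM Zn(OAc)2, 100 μM TCEP, pH 7.5. Thiols were diluted from 10 mM stocks in 50% aqueous acetonitrile and pre-incubated before substrate addition. Values are means of ≥2 assays.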

human NEP = human NEP (Homo sapiens, UniProt P08473); assay: Inhibition of recombinant human NEP, fluorescence assay; assay type: biochemical; conditions: ratio of Ki Apps NEP/ACE2
How it was run: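 Fluorescence protease assays, both in 50 mM Hepes pH 7.5 with 1 μM Zn(OAc)2, 100 μM TCEP, 300 μM CHAPS and 300 mM NaCl. NEP: recombinant human enzyme (0.15 nM) with 2 μM FAM-[…]TAMRA)-NH2. ACE2: recombinant human enzyme (0.4 nM) with 30 μM MCA-Tyr-Val-Ala-Asp-Ala-Pro-Lys(DNP)-OH. Compound was pre-incubated before substrate. Ki App is the mean of ≥2 assays; the NEP/ACE2 ratio gives selectivity.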

ACE2 = conditions: read-out: ACE2 IC50; reversible inhibitor; cited from earlier work

human ACE, sequence (P12821 30-1306): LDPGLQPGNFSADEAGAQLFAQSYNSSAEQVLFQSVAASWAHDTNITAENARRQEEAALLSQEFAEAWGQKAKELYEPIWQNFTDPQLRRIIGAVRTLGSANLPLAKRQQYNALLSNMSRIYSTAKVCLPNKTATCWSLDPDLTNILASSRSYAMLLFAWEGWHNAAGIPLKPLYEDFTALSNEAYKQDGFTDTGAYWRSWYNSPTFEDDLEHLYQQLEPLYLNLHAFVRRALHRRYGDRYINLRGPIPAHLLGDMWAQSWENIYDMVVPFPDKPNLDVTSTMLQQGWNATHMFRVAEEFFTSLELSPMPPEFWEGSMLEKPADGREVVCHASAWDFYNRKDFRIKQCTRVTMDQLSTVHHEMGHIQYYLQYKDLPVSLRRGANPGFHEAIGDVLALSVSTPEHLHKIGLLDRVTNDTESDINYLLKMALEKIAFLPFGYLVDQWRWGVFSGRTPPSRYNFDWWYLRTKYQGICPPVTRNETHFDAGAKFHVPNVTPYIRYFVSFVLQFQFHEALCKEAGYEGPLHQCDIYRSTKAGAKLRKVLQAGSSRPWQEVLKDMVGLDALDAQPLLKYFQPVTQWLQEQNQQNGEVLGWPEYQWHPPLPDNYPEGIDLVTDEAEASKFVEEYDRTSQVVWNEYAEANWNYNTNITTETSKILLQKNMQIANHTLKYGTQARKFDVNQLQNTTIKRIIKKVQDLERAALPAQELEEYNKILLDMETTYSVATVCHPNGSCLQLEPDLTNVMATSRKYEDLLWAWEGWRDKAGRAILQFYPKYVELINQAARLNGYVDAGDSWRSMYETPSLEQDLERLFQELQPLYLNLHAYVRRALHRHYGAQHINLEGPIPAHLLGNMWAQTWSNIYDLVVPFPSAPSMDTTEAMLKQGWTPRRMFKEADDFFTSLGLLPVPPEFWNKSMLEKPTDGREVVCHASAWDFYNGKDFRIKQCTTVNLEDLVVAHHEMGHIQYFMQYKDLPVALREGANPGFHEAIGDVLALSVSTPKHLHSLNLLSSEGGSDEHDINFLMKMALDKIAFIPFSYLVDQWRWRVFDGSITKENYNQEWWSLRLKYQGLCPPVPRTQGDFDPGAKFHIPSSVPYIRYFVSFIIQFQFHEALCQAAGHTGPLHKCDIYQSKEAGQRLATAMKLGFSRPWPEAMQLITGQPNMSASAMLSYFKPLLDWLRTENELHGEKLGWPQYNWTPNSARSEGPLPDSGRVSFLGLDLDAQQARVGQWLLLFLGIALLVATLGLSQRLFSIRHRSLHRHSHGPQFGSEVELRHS
human NEP, sequence (P08473 whole entry): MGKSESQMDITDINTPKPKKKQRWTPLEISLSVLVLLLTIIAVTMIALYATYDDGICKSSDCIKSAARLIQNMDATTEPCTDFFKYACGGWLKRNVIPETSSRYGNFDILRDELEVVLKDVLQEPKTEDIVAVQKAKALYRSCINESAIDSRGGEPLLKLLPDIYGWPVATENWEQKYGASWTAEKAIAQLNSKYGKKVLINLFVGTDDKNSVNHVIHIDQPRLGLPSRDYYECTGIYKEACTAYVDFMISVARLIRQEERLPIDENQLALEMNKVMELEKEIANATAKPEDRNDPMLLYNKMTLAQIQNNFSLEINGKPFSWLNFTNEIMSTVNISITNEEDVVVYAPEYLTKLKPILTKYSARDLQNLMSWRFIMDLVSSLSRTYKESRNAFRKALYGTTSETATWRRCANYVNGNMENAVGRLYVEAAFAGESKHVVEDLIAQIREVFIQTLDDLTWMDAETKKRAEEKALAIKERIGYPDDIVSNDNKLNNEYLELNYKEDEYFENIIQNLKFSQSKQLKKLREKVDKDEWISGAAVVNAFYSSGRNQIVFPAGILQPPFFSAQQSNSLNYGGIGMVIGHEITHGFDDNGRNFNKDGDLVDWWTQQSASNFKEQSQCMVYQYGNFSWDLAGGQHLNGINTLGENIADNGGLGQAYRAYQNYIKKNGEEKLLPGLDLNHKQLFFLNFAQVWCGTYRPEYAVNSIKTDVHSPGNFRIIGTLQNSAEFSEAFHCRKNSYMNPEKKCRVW

SMILES	more potent inhibition of CpA relative to 1a (human CpA) [fold]	selectivity for ACE2 versus ACE (human ACE) [fold]	selectivity for ACE2 versus CpA (human CpA) [fold]	selectivity for ACE2 versus NEP (human NEP) [fold]	IC50 (ACE2) [nM]
CC[C@@H](C)[C@H](S)C(=O)N[C@@H](Cc1ccccc1)C(=O)O [1d, N-[(2S,3R)-2-Mercapto-3-methylpentanoyl]-L-phenylalanine]	> 10	–	–	–	–
CC[C@@H](C)[C@H](S)C(=O)N[C@@H](Cc1ccc(O)cc1)C(=O)O [1e, N-[(2S,3R)-2-Mercapto-3-methylpentanoyl]-L-tyrosine]	> 10	–	–	–	–
CC[C@@H](C)[C@H](S)C(=O)N[C@@H](Cc1cccc2ccccc12)C(=O)O [1f, N-[(2S,3R)-2-Mercapto-3-methylpentanoyl]-3-(1-naphthalenyl)-L-alanine]	–	> 100	> 100	–	–
CC[C@@H](C)[C@H](S)C(=O)N[C@@H](Cc1ccc2ccccc2c1)C(=O)O [1g, N-[(2S,3R)-2-Mercapto-3-methylpentanoyl]-3-(2-naphthalenyl)-L-alanine]	–	> 100	> 100	–	–
CC[C@@H](C)[C@H](S)C(=O)N[C@@H](Cc1ccccc1Oc1ccccc1)C(=O)O [1j, N-[(2S,3R)-2-Mercapto-3-methylpentanoyl]-2-(phenyloxy)-L-phenylalanine]	–	> 100	> 100	–	–
CC[C@@H](C)[C@H](S)C(=O)N[C@@H](Cc1cccc(Oc2ccccc2)c1)C(=O)O [1k, N-[(2S,3R)-2-Mercapto-3-methylpentanoyl]-3-(phenyloxy)-L-phenylalanine]	–	> 100	> 100	14	–
CC[C@@H](C)[C@H](S)C(=O)N[C@@H](Cc1ccc(Oc2ccccc2)cc1)C(=O)O [1l, N-[(2S,3R)-2-Mercapto-3-methylpentanoyl]-O-phenyl-L-tyrosine]	–	> 100	> 100	5	–
CC[C@@H](C)[C@H](S)C(=O)N[C@@H](Cc1ccc(OCc2ccc(F)c(F)c2)cc1)C(=O)O [1r, O-[(3,4-Difluorophenyl)methyl]-N-[(2S,3R)-2-mercapto-3-methylpentanoyl]-L-tyrosine]	–	> 750	> 750	> 750	–
CC(C)C[C@H](N[C@@H](Cc1cncn1Cc1cc(Cl)cc(Cl)c1)C(=O)O)C(=O)O [MLN-4760]	–	–	–	–	0.44
